Reference: ChEMBL document CHEMBL1144738, “Cytotoxic diterpenoids and sesquiterpenoids from Pteris multifida” (J Nat Prod, 2008)
pIC50: −log10 of the molar value.

Experiments:
[1] = tested on: KB; assay: Cytotoxicity against human KB cells by SRB method; assay type: functional, cell-based
Outline: (§1)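 Adherent cells were grown in RPMI1640 with 10% FBS, 100 U/mL penicillin and 100 U/mL streptomycin, then plated and incubated for 24 h. They were exposed to test compounds at 10^-2 to 10^2 µM for 72 h. Growth inhibition was read by sulforhodamine B (SRB) staining and expressed as IC50, the mean of triplicate points. Adriamycin and taxotere were positive controls.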

[2] = tested on: K562; assay: Cytotoxicity against human K562 cells by WST-1 method
[3] = tested on: LoVo; assay: Cytotoxicity against human LoVo cells by SRB method; assay type: functional, cell-based; outline: as §1
[4] = tested on: HepG2; assay: Cytotoxicity against human HepG2 cells by SRB method; assay type: functional, cell-based; outline: as §1

Compound	pIC50 [1]	pIC50 [2]	pIC50 [3]	pIC50 [4]
C=C1[C@@H]2CC[C@H]3[C@]4(C)C[C@H](O)C[C@](C)(CO)[C@H]4CC[C@]3(C2)[C@H]1O	4.58	< 4.00	4.69	< 4.00
C=C1[C@@H]2CC[C@H]3[C@]4(C)C[C@H](O)C[C@](C)(CO)[C@H]4CC[C@]3([C@@H]2O)[C@H]1O	4.16	< 4.00	4.12	< 4.00
Cc1cc2c(c(C)c1CCO[C@@H]1O[C@H](CO)[C@@H](OC(=O)/C=C/c3ccc(O)cc3)[C@H](O)[C@H]1O)C(=O)[C@H](C)C2	4.34	4.19	< 3.40	< 4.00
Cc1cc2c(c(C)c1CCO)C(=O)[C@H](C)[C@@H]2O[C@@H]1O[C@H](CO)[C@@H](OC(=O)/C=C/c2ccc(O)cc2)[C@H](O)[C@H]1O	4.62	5.02	< 3.40	5.03
CC1(C)C[C@@H](O)C[C@]2(C)[C@@H]1[C@H](O)C[C@@]13C[C@@H](CC[C@H]12)[C@@](O)(CO)C3	4.27	4.09	4.04	4.08
Cc1cc2c(c(C)c1CCO)C(=O)[C@@H](C)[C@@H]2O[C@@H]1O[C@H](CO)[C@@H](OC(=O)/C=C/c2ccc(O)cc2)[C@H](O)[C@H]1O	4.85	4.97	4.95	5.06
CC(=O)O[C@@]12CO[C@@H]1C[C@H](O)[C@@]1(C)C(=O)[C@H](O)C3=C(C)[C@@H](OC(=O)[C@H](O)[C@@H](NC(=O)OC(C)(C)C)c4ccccc4)C[C@@](O)([C@@H](OC(=O)c4ccccc4)[C@H]21)C3(C)C [DOCETAXEL]	8.94		8.71	
COc1cccc2c1C(=O)c1c(O)c3c(c(O)c1C2=O)C[C@@](O)(C(=O)CO)C[C@@H]3O[C@H]1C[C@H](N)[C@H](O)[C@H](C)O1 [DOXORUBICIN]	< 3.40	7.05	< 3.40	7.22
